# Source: PubChem (Johns Hopkins Ion Channel Center)
# In the library only some 2.3% were active in any assay of this set; here they are far more common.
# TRPC4 inh = TRPC4 (mouse) channel inhibition; Q9QUQ5; 0.39% of 300,000 active; B-score at 10 µM; AID 2247; HEK293 TRPC4beta/mu-opioid, DAMGO-evoked Fluo4 calcium flux; hits give low values;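 active = B-score over 3 SD under the library average, no early fluorescence shift, positive overall ratio signal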
#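 Signal: kinetic Fluo4 fluorescence imaging of calcium influx. Material: stable TRPC4beta/mu-opioid receptor HEK293 cells. Probe or stimulus: DAMGO in two steps, submaximal then maximal.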
# TRPC6 act = activates the mouse TRPC6 cation channel. 0.13% of 310,000 active. HEK293-TRPC6 membrane potential dye fluorescence; hits give high values. AID 2550. Q61143. B-score at 10 µM;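 active = B-score of the integrated fluorescence ratio above library mean plus 3 SD, and starting fluorescence ratio within library mean plus 5 SD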;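 also: higher score means more depolarization so channel activation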
# Target sequence (Q61143 whole entry, looked up): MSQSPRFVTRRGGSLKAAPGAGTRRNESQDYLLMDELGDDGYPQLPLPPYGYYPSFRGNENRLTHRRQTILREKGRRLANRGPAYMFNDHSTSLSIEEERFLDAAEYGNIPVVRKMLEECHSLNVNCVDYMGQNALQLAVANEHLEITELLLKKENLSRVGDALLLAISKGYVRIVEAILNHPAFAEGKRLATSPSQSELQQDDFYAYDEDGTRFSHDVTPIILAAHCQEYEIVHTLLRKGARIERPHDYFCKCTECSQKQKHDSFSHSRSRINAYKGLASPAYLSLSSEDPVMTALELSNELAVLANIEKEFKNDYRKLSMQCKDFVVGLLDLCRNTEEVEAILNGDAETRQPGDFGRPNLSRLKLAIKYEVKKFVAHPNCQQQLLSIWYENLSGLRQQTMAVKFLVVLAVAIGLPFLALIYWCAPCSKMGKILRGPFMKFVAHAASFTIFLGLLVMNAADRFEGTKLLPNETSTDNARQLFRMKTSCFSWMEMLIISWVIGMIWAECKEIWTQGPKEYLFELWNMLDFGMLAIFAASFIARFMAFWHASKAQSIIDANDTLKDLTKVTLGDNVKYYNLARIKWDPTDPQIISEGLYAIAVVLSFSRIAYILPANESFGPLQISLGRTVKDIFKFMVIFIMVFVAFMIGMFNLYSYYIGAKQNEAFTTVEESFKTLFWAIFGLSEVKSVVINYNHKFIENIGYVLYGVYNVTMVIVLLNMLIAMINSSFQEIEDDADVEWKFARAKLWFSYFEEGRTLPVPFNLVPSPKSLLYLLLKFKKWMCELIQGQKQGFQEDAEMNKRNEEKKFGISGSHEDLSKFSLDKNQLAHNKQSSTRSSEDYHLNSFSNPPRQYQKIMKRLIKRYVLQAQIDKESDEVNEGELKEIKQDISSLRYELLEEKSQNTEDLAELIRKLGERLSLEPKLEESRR
# TRPC4 act = activators of mouse TRPC4 channel. HEK293 TRPC4beta/mu-opioid, Fluo4 calcium fluorescence; hits give high values. B-score at 10 µM. 0.49% of 310,000 active. AID 2237;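 active = B-score above 5 SD of library B-scores, and initial fluorescence ratio not above library mean plus 5 SD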;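 also: positive B-score marks a calcium rise read as TRPC4 activation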
#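 Assay system: HEK293 cells stably co-expressing mouse TRPC4beta and mu-opioid receptor / Timing: Fluo4 dye loading 45 min at room temperature, 110 s recording / Signal: Fluo4 calcium-sensitive dye fluorescence, kinetic, 1 Hz baseline / Read-out: integrated baseline-normalised fluorescence ratio, converted to per-well B score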
# TRPC4 PAM = TRPC4 (mouse) allosteric potentiation. Q9QUQ5. HEK293 TRPC4beta/mu-opioid, DAMGO EC20, Fluo-4 Ca2+ flux; hits give high values. B-score at 10 µM. 0.42% of 310,000 active. AID 2227;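 active = B-score of calcium response area above 5 SD of library B-scores, with initial fluorescence ratio within 5 SD of library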;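 also: B-score of integrated fluorescence ratio over time as area under calcium response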
# TRPC6 inhibitor = blocks the mouse TRPC6 cation channel; HEK293-TRPC6, membrane potential dye, ACh-evoked depolarization; hits give low values; B-score at 10 µM; 1.1% of 310,000 active; AID 2553;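 active = B-score under library mean minus 3 SD, initial fluorescence not abnormally high, positive integrated signal ratio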;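 also: B-score derived from integrated fluorescence ratio over the kinetic read; more negative B-score means stronger inhibition of depolarization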
# * hit, by the source's call; i = inactive; · = no result given.
SMILES,TRPC4 inh,TRPC6 act,TRPC4 act,TRPC4 PAM,TRPC6 inhibitor
Cc1cccc(NC(=S)NCC(c2ccccc2)N(C)C)c1 (stereo not given),i,i,231*,i,i
O=C(CC1C(=O)NCCN1C(=O)Nc1ccccc1)Nc1cc(Cl)cc(Cl)c1 (stereo not given),i,i,i,16*,i
S=C1NC(c2ccccc2)=NCN1c1ccc(Cl)cc1,i,i,i,10*,i
Cc1nc(NC(=O)c2ccc(Br)o2)ccc1Br,i,i,i,i,i
CCCCCCn1c(N2CCN(c3ccccc3)CC2)nc2c1c(=O)n(C)c(=O)n2C,i,i,i,94*,i
CC(=O)/C=C1/C(=O)Nc2ccccc21,-5*,i,i,i,i
CC1CCN(c2nc3ccc(C(=O)N4CCN(Cc5ccccc5)CC4)cc3s2)CC1,i,i,i,i,i
CN(C)C(CNC(=S)Nc1ccc(F)cc1)c1cccnc1 (stereo not given),i,i,80*,i,i
Nc1nc(SCC(=O)c2cccs2)n[nH]1,i,i,i,i,i
CCCN1CCC(NC(=O)Nc2ccccc2C(=O)OC)CC1,i,i,71*,i,i
CCOC(=O)N1CCC(NC(=O)c2cc(C(=O)Nc3ccc(OC)c(OC)c3)ccc2CO)CC1,i,i,i,i,i
CSCC(C)N1CCC(CO)(CCc2ccccc2)CC1 (stereo not given),i,i,i,i,i
C/C(=N\Nc1ccc(C(=O)O)cc1)c1ccc2c(c1)Nc1ccccc1S2,-6*,i,i,i,i
CCOC(=O)C1CCCN(C(=O)CCn2nnnc2CN2CCOCC2)C1 (stereo not given),i,i,i,10*,i
CN(C)CCCCOc1cccc(Br)c1,i,i,i,20*,i
CN1CCN(c2ccc(S(=O)(=O)N3CCCCC3)cc2NC(=O)COc2cccc(Cl)c2)CC1,i,i,i,13*,i
Cc1c2ccccc2nc2c(F)c(N(C)C)c(F)c(F)c12,i,i,i,i,i
O=C(CCc1ccccc1)NNC(=S)NC(=O)c1ccc(Cl)cc1,i,i,211*,i,i
CCn1c(NCc2c[nH]c3ccccc23)nc2ccccc21,-8*,i,i,i,i
CC1CCc2c(C(=O)N3CCN(S(=O)(=O)c4cccs4)CC3)csc2C1 (stereo not given),i,i,i,29*,i
O=C(Nc1ccc(Br)cc1)c1cccc(-n2cnnn2)c1,i,i,i,i,i
CCCN(CCC)CCNC(=O)CCC(=O)Nc1ccc2nc(N3CCOCC3)cc(C)c2c1,i,i,97*,i,i
CCc1ccc(C(=O)N2CCCN(C)CC2)s1,i,i,i,i,i
CCOc1ccc(N(CC(=O)NC2CCCCC2)C(=O)CCC(=O)Nc2cc(C)ccn2)cc1,i,i,i,i,i
COC(=O)c1ccc(CNC(=O)C2CCC(=O)N(CCCc3ccccc3)C2)cc1 (stereo not given),i,i,i,i,i
SMILES,TRPC4 inh,TRPC6 act,TRPC4 act,TRPC4 PAM,TRPC6 inhibitor
COc1ccc(-c2nc(CSCC(=O)NC3CC3)c(C)o2)cc1OC,i,i,i,i,i
CCOC(=O)c1sc(NC(=O)CSc2n[nH]c(-c3ccncc3)n2)c(C#N)c1C,i,i,i,i,i
CCN1CCN(c2nc(N)c([N+](=O)[O-])c(Nc3ccc(C)cc3)n2)CC1,i,i,i,17*,i
Cc1ccccc1C(=O)Nc1ccc(C(=O)N/N=C/c2ccc(O)cc2)cc1,i,i,i,i,i
CNCCCOc1cc(C)cc(C)c1C,i,i,153*,i,i
Cc1cc(Cl)cc(C)c1OCCCCn1ccnc1,i,i,106*,i,i
COc1cc(C2NCCc3c2[nH]c2ccccc32)ccc1OC(C)C (stereo not given),i,i,i,i,-6.1*
COc1ccc(NC(=O)CN2CCN(c3c(C)cccc3C)CC2)cc1,i,i,i,i,i
COc1ccc(N(C(=O)CNC(=O)c2ccco2)C(C(=O)NCC2CCCO2)c2ccccc2)cc1 (stereo not given),i,i,i,11*,i
CCOc1ccc(N=Cc2ccc3ccccc3c2)cc1,i,i,i,i,i
CC(C)[C@H](NC(=O)c1cc2cc(Cl)ccc2n1C)C(=O)N[C@@H](C(=O)O)c1ccccc1,i,i,i,i,i
N#C/C(=C\c1c(N2CCN(c3ccccc3)CC2)nc2ccccn2c1=O)S(=O)(=O)c1ccccc1,i,i,i,i,i
CC1CC(C)CN(CCCNC(=O)CN2C(=O)COc3ccc(S(=O)(=O)N4CCOCC4)cc32)C1 (stereo not given),i,i,i,i,i
O=C(NC1CCCCCCC1)c1cnccn1,i,i,i,12*,i
CN1CCC(CNC(=O)Nc2ccccc2)(c2ccccc2)CC1,i,i,172*,i,i
O=C(C[n+]1cc(-c2ccccc2)n2c1CCC2)c1cccs1,i,i,i,i,i
Cn1cc(-c2nc3ccccc3[nH]2)c2ccccc21,-6*,i,i,i,i
Cc1ccc(CNC(=O)CSc2nc(=O)n3ccccc3n2)cc1,-6*,i,i,i,i
CC(C)C(=O)N1CCN(c2ccccc2NC(=O)c2ccco2)CC1,-10*,i,i,i,i
O=C(Nc1ccccc1)C1=C[C@H](C2CCCCC2)C[C@H](OCc2ccc(CO)cc2)O1,i,i,i,19*,i
CS(=O)(=O)N1CCN(c2ccc(NC(=O)c3cc4ccccc4o3)cc2)CC1,i,i,i,i,i
COc1ccccc1N1CCN(CC(=O)Nc2ccc(CN3CCCCC3)cc2)CC1,i,i,i,i,i
COc1cc(OC)cc(-n2nnnc2SCC(=O)N2CCCC2)c1,i,i,i,i,i
O=C(NCc1ccc(F)cc1)c1c2c(nc3ccccc13)CCN(Cc1ccccc1)C2,i,i,i,i,i
COC(=O)CC(NC(=S)NC(=O)c1ccccc1)c1ccc(Br)cc1 (stereo not given),i,i,i,72*,i
COC(=O)c1cc2c(=O)c3ccccc3oc2nc1C,i,i,i,i,i
COc1ccc2c(CC(=O)Nc3ccc(OC)nc3)coc2c1,i,i,i,i,i
COc1ccc(NC(=O)COc2ccccc2)cc1NC(=O)c1ccco1,i,i,i,i,i
Cc1c(N(C)S(=O)(=O)c2cc(C(=O)NCC3CCCO3)ccc2Cl)c(=O)n(-c2ccccc2)n1C (stereo not given),-7*,i,i,i,i
